“Also recorded” adds a separate entry of the source.
Tested on: adult S. mansoni
Assay: Single-concentration phenotypic severity score assay on adult worms
Format: cell-based, Schistosoma mansoni
Details: severity score assay at 5 μM
Procedure, shortened: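 Adult S. mansoni were exposed to test compound at 5 μM. Adherence, shape, density and mobility were scored visually at 2, 5, 24 and 48 h using a constrained set of phenotypic descriptors, each typically valued 1. The descriptor values were summed into a severity score from 0 (no activity) to 4 (maximal activity). Each compound was screened twice as a singleton and representative data are reported.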

| Structure (SMILES) | Antischistosomal activity in words |
| --- | --- |
| O=C(Nc1cccc(C(F)(F)F)c1)c1cccc(C(F)(F)F)c1 [compound 33, 3-(Trifluoromethyl)-N-(3-(trifluoromethyl)phenyl)benzamide] | potency is lost |
| O=C(Nc1cc(C(F)(F)F)cnn1)c1ccc(C(F)(F)F)cc1 [compound 49, 4-(Trifluoromethyl)-N-(5-(trifluoromethyl)pyridazin-3-yl)benzamide] | abolished activity; also recorded: inactive against the worm |

Reference: publication PMC11932705 (Results in chemistry, 2024)
